Columns and labels:
Assay type in all cases: functional
Streptococcus pneumoniae [1] = test: Antimicrobial activity against extended spectrum beta-lactamases-producing Streptococcus pneumoniae 10-1 after 18-24 hrs by two-fold serial dilution method
How it was run: (§1)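 Agar-medium twofold serial dilution against Gram-positive and Gram-negative strains; MIC taken as the lowest compound concentration giving complete inhibition of bacterial growth after incubation at 35 °C for 18-24 h.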

Klebsiella pneumoniae [2] = test: Antimicrobial activity against Klebsiella pneumoniae 10-3 after 18-24 hrs by two-fold serial dilution method; how it was run: as §1
Escherichia coli [3] = test: Antimicrobial activity against Escherichia coli ATCC 25922 after 18-24 hrs by two-fold serial dilution method; how it was run: as §1
Escherichia coli [4] = test: Antimicrobial activity against Escherichia coli 10-3 after 18-24 hrs by two-fold serial dilution method; how it was run: as §1
Enterococcus faecalis [5] = test: Antimicrobial activity against Enterococcus faecalis 10-7 after 18-24 hrs by two-fold serial dilution method; how it was run: as §1
Staphylococcus aureus [6] = test: Antimicrobial activity against extended spectrum beta-lactamases-producing methicillin-sensitive Staphylococcus aureus 10-14 after 18-24 hrs by two-fold serial dilution method; how it was run: as §1
Klebsiella pneumoniae [7] = test: Antimicrobial activity against extended spectrum beta-lactamases-producing Klebsiella pneumoniae 10-3 after 18-24 hrs by two-fold serial dilution method; how it was run: as §1
Klebsiella pneumoniae [8] = test: Antimicrobial activity against extended spectrum beta-lactamases-producing Klebsiella pneumoniae 10-1 after 18-24 hrs by two-fold serial dilution method; how it was run: as §1
[9] = tested on: Staphylococcus epidermidis; test: Antimicrobial activity against extended spectrum beta-lactamases-producing methicillin-sensitive Staphylococcus epidermidis 10-15 after 18-24 hrs by two-fold serial dilution method; how it was run: as §1
[10] = tested on: Staphylococcus epidermidis; test: Antimicrobial activity against extended spectrum beta-lactamases-producing methicillin-resistant Staphylococcus epidermidis 10-10 after 18-24 hrs by two-fold serial dilution method
How it was run: (§2)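 Agar twofold serial dilution MIC against clinical isolates. MIC was taken as the lowest concentration giving complete inhibition of bacterial growth after incubation at 35 °C for 18-24 h.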

Staphylococcus aureus [11] = test: Antimicrobial activity against extended spectrum beta-lactamases-producing methicillin-sensitive Staphylococcus aureus 10-13 after 18-24 hrs by two-fold serial dilution method; how it was run: as §1
Pseudomonas aeruginosa [12] = test: Antimicrobial activity against extended spectrum beta-lactamases-producing Pseudomonas aeruginosa 10-20 after 18-24 hrs by two-fold serial dilution method; how it was run: as §1
Pseudomonas aeruginosa [13] = test: Antimicrobial activity against extended spectrum beta-lactamases-producing Pseudomonas aeruginosa 10-18 after 18-24 hrs by two-fold serial dilution method; how it was run: as §1
[14] = tested on: Staphylococcus epidermidis; test: Antimicrobial activity against extended spectrum beta-lactamases-producing methicillin-sensitive Staphylococcus epidermidis 10-11 after 18-24 hrs by two-fold serial dilution method; how it was run: as §1
Pseudomonas aeruginosa [15] = test: Antimicrobial activity against Pseudomonas aeruginosa 10-12 after 18-24 hrs by two-fold serial dilution method; how it was run: as §1
Escherichia coli [16] = test: Antimicrobial activity against extended spectrum beta-lactamases-producing Escherichia coli 10-3 after 18-24 hrs by two-fold serial dilution method; how it was run: as §1
Streptococcus pneumoniae [17] = test: Antimicrobial activity against extended spectrum beta-lactamases-producing Streptococcus pneumoniae 10-4 after 18-24 hrs by two-fold serial dilution method; how it was run: as §1
Pseudomonas aeruginosa [18] = test: Antimicrobial activity against extended spectrum beta-lactamases-producing Pseudomonas aeruginosa 10-9 after 18-24 hrs by two-fold serial dilution method; how it was run: as §1
Escherichia coli [19] = test: Antimicrobial activity against Escherichia coli 10-1 after 18-24 hrs by two-fold serial dilution method; how it was run: as §1
Staphylococcus aureus [20] = test: Antimicrobial activity against extended spectrum beta-lactamases-producing methicillin-resistant Staphylococcus aureus 10-11 after 18-24 hrs by two-fold serial dilution method; how it was run: as §2
[21] = tested on: Staphylococcus epidermidis; test: Antimicrobial activity against extended spectrum beta-lactamases-producing methicillin-sensitive Staphylococcus epidermidis 10-13 after 18-24 hrs by two-fold serial dilution method; how it was run: as §1
Staphylococcus aureus [22] = test: Antimicrobial activity against extended spectrum beta-lactamases-producing methicillin-resistant Staphylococcus aureus 10-15 after 18-24 hrs by two-fold serial dilution method; how it was run: as §2
Escherichia coli [23] = test: Antimicrobial activity against extended spectrum beta-lactamases-producing Escherichia coli 10-4 after 18-24 hrs by two-fold serial dilution method; how it was run: as §1
Enterococcus faecalis [24] = test: Antimicrobial activity against Enterococcus faecalis 10-5 after 18-24 hrs by two-fold serial dilution method; how it was run: as §1
Pseudomonas aeruginosa [25] = test: Antimicrobial activity against extended spectrum beta-lactamases-producing Pseudomonas aeruginosa 10-5 after 18-24 hrs by two-fold serial dilution method; how it was run: as §1
Enterococcus faecalis [26] = test: Antimicrobial activity against Enterococcus faecalis 10-6 after 18-24 hrs by two-fold serial dilution method; how it was run: as §1
Klebsiella pneumoniae [27] = test: Antimicrobial activity against Klebsiella pneumoniae 10-4 after 18-24 hrs by two-fold serial dilution method; how it was run: as §1
Klebsiella pneumoniae [28] = test: Antimicrobial activity against extended spectrum beta-lactamases-producing Klebsiella pneumoniae 10-2 after 18-24 hrs by two-fold serial dilution method; how it was run: as §1
Enterococcus faecium [29] = test: Antimicrobial activity against Enterococcus faecium 10-9 after 18-24 hrs by two-fold serial dilution method; how it was run: as §1
Escherichia coli [30] = test: Antimicrobial activity against extended spectrum beta-lactamases-producing Escherichia coli 10-2 after 18-24 hrs by two-fold serial dilution method; how it was run: as §1
[31] = tested on: Staphylococcus epidermidis; test: Antimicrobial activity against extended spectrum beta-lactamases-producing methicillin-resistant Staphylococcus epidermidis 10-13 after 18-24 hrs by two-fold serial dilution method; how it was run: as §2
Escherichia coli [32] = test: Antimicrobial activity against Escherichia coli 10-2 after 18-24 hrs by two-fold serial dilution method; how it was run: as §1
Pseudomonas aeruginosa [33] = test: Antimicrobial activity against extended spectrum beta-lactamases-producing Pseudomonas aeruginosa 10-15 after 18-24 hrs by two-fold serial dilution method; how it was run: as §1
Klebsiella pneumoniae [34] = test: Antimicrobial activity against Klebsiella pneumoniae 10-2 after 18-24 hrs by two-fold serial dilution method; how it was run: as §1
Staphylococcus aureus [35] = test: Antimicrobial activity against Staphylococcus aureus ATCC […] after 18-24 hrs by two-fold serial dilution method; how it was run: as §1
Enterococcus faecium [36] = test: Antimicrobial activity against Enterococcus faecium 10-5 after 18-24 hrs by two-fold serial dilution method; how it was run: as §1

Measured: MIC

COc1ccc(CO/N=C2\CN(c3nc4c(cc3F)c(=O)c(C(=O)O)cn4C3CC3)CC2CN)c(OC)c1.CS(=O)(=O)O (racemic)
2 µg/mL: Enterococcus faecalis [5] | [10]
> 128 µg/mL: Klebsiella pneumoniae [7] | Klebsiella pneumoniae [8] | Escherichia coli [19] | Klebsiella pneumoniae [27] | Klebsiella pneumoniae [28] | Escherichia coli [30] | Klebsiella pneumoniae [34]
0.5 µg/mL: Enterococcus faecalis [24] | [31]
1 µg/mL: Streptococcus pneumoniae [1] | Staphylococcus aureus [11] | Staphylococcus aureus [20] | [21]
32 µg/mL: Escherichia coli [16]
0.06 µg/mL: Staphylococcus aureus [6] | Pseudomonas aeruginosa [15] | Staphylococcus aureus [35]
8 µg/mL: Klebsiella pneumoniae [2] | Pseudomonas aeruginosa [18] | Enterococcus faecium [29] | Escherichia coli [32] | Pseudomonas aeruginosa [33] | Enterococcus faecium [36]
0.25 µg/mL: Pseudomonas aeruginosa [12] | Staphylococcus aureus [22] | Escherichia coli [23]
16 µg/mL: Escherichia coli [4] | Pseudomonas aeruginosa [13]
0.125 µg/mL: Escherichia coli [3]
4 µg/mL: [9] | [14] | Streptococcus pneumoniae [17] | Pseudomonas aeruginosa [25] | Enterococcus faecalis [26]

COc1ccc(CO/N=C2\CN(c3nc4c(cc3F)c(=O)c(C(=O)O)cn4C3CC3)CC2CN)c(Cl)c1OC.CS(=O)(=O)O (racemic)
0.008 µg/mL: Staphylococcus aureus [35]
0.06 µg/mL: Streptococcus pneumoniae [17]
0.03 µg/mL: [21]
4 µg/mL: Escherichia coli [23] | Enterococcus faecalis [26] | Enterococcus faecium [29] | Enterococcus faecium [36]
2 µg/mL: Enterococcus faecalis [5]
8 µg/mL: Klebsiella pneumoniae [2] | Pseudomonas aeruginosa [18]
0.015 µg/mL: Staphylococcus aureus [6] | Staphylococcus aureus [11]
1 µg/mL: [9] | Staphylococcus aureus [20]
0.5 µg/mL: Streptococcus pneumoniae [1] | [10] | [31]
32 µg/mL: Escherichia coli [32] | Pseudomonas aeruginosa [33]
16 µg/mL: Escherichia coli [4] | Pseudomonas aeruginosa [12] | Pseudomonas aeruginosa [13] | Pseudomonas aeruginosa [15] | Pseudomonas aeruginosa [25]
> 128 µg/mL: Klebsiella pneumoniae [7] | Klebsiella pneumoniae [8] | Escherichia coli [16] | Escherichia coli [19] | Klebsiella pneumoniae [27] | Klebsiella pneumoniae [28] | Escherichia coli [30] | Klebsiella pneumoniae [34]
0.25 µg/mL: Escherichia coli [3] | [14] | Staphylococcus aureus [22] | Enterococcus faecalis [24]

COc1cc(CO/N=C2\CN(c3nc4c(cc3F)c(=O)c(C(=O)O)cn4C3CC3)CC2CN)c([N+](=O)[O-])cc1OC.CS(=O)(=O)O (racemic)
0.25 µg/mL: Escherichia coli [3] | [21]
0.125 µg/mL: Staphylococcus aureus [6] | Staphylococcus aureus [11] | Streptococcus pneumoniae [17] | Enterococcus faecalis [24]
2 µg/mL: Enterococcus faecalis [5] | [14] | Staphylococcus aureus [20]
4 µg/mL: Klebsiella pneumoniae [2] | Escherichia coli [23]
8 µg/mL: [9] | Escherichia coli [32] | Enterococcus faecium [36]
> 128 µg/mL: Klebsiella pneumoniae [7] | Klebsiella pneumoniae [8] | Escherichia coli [16] | Escherichia coli [19] | Klebsiella pneumoniae [27] | Klebsiella pneumoniae [28] | Escherichia coli [30] | Klebsiella pneumoniae [34]
0.015 µg/mL: Staphylococcus aureus [35]
1 µg/mL: Streptococcus pneumoniae [1] | [10] | Staphylococcus aureus [22] | [31]
32 µg/mL: Escherichia coli [4] | Pseudomonas aeruginosa [12] | Pseudomonas aeruginosa [33]
16 µg/mL: Pseudomonas aeruginosa [13] | Pseudomonas aeruginosa [15] | Pseudomonas aeruginosa [18] | Pseudomonas aeruginosa [25] | Enterococcus faecalis [26] | Enterococcus faecium [29]
